# Only some compounds are listed: those with a hit (about 1.5% of all), similar ones and a draw of the others.
# APJ agonist – agonists of human APJ apelin receptor. 330,000 tested, 0.11% active. P35414. CHO-K1 APJ PathHunter beta-arrestin, luminescence; 0% DMSO wells, 100% apelin. activation, % at 20 µM;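 active means activation more than six SD over the plate average, tested at 20 µM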;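 further: 0% = DMSO alone and 100% = apelin-13 at 10 nM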
#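 system = engineered CHO-K1 APJ arrestin reporter cells | input = 1000 cells per well | timing = overnight seeding, 90 min compound at 25 °C, 1 h detection | measured by = enzyme-fragment complementation luminescence | read-out = beta-arrestin recruitment to APJ as agonist activity, luminescent signal | control set = negative DMSO alone, positive Apelin-13 at 10 nM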
# CCR6 antag – CCR6 (human) receptor antagonism. CHO-K1 CCR6 PathHunter beta-arrestin, luminescence, CCL20-stimulated. inhibition, % at 20 µM. AID 493098. 340,000 tested, 0.49% active;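 active means compounds whose inhibition of the agonist-driven luminescence signal at 20 µM reaches about 50%, limit read from the data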;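 further: cells stimulated with CCL20 at 14 nM final; plate controls were DMSO with CCL20 for no effect and DMSO without agonist for full effect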
# Target sequence (P51684 whole entry, looked up): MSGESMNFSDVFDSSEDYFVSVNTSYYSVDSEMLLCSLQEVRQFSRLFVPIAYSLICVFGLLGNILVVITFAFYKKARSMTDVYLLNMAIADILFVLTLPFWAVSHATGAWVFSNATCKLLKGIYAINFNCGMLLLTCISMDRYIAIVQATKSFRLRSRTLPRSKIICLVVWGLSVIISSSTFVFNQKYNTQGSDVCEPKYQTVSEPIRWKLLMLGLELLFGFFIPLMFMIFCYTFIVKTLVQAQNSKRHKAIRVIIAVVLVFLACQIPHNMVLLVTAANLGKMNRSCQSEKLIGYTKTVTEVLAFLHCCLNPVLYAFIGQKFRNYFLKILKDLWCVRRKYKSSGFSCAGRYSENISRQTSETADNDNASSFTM
# EBI2 antag – antagonists of human EBI2 receptor | EBI2 beta-arrestin recruitment, luminescence, 7a,25-OHC stimulated | inhibition, % at 5 µM | 360,000 tested, 0.81% active | AID 651636; in the data active means inhibition above about 38%;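 further: enzyme fragment complementation signal reports receptor beta-arrestin coupling in cells; 0% = agonist plus DMSO wells and 100% = wells without agonist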
# CXCR6 inh – blocks human CXCR6 beta-arrestin recruitment; O00574; CHO-K1 PathHunter CXCR6 beta-arrestin, luminescence; inhibition, % at 20 µM; 360,000 tested, 0.36% active; AID 602244; in the data active means inhibition above about 34%, passing the limit was not always enough;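 further: antagonist mode with CXCL16 agonist at 10 nM final; 0% = 10 nM CXCL16 with DMSO and 100% = unstimulated wells without agonist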
# APJ antag – blocks the human apelin receptor APJ; P35414; CHO-K1 APJ beta-arrestin complementation, luminescence; inhibition, % at 20 µM; 330,000 tested, 0.32% active; AID 2521;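 active means inhibition above about 40% at 20 µM, limit read from the data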;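 further: cells challenged with 10 nM apelin-13 agonist together with compound; plate controls were apelin-13 plus DMSO wells for no effect and DMSO wells lacking apelin-13 for full effect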
# Numbers without * were called inactive; nt = no result shown.
SMILES,APJ agonist,CCR6 antag,EBI2 antag,CXCR6 inh,APJ antag
COc1ccc(CNC(=O)C2CCC(CNC(=O)[C@@H]3Cc4ccccc4CN3)CC2)cc1 (stereo partly drawn),-5,9,5,6,-11
O=C(CSc1nnc(Cn2c(=O)sc3ccccc32)n1-c1ccccc1)N1CCOCC1,-1,-3,4,-2,-4
Cc1ccc(S(=O)(=O)/N=C2\C=C(Nc3cccc(C(=O)O)c3)C(=O)c3ccccc32)cc1,0,23,-2,27,18
COc1ccc(-c2csc(NC(=S)NC(=O)c3ccccc3)n2)cc1Br,-7,12,7,8,23
Cc1ccc(S(=O)(=O)c2ccc([N+](=O)[O-])o2)cc1,nt,103*,31,97*,nt
CCOc1cc(/C=C2\SC(=S)N(NC(=O)c3cccnc3)C2=O)ccc1O,-9,43,12,37,44*
Cc1sc2ncnc(N/N=C/c3cccc(O)c3)c2c1C,-1,3,5,-8,15
O=C1/C(=C/c2ccc(O)cc2)SC(=S)N1Cc1cccnc1,-8,45,31,20,47*
COc1ccc(S(=O)(=O)N2CCOCC2)cc1NC(=O)[C@@H]1CCCN1C(=O)c1cccs1,-2,96*,-7,1,2
CC(=O)OCCNc1cc(SC(C)C)c2nonc2c1[N+](=O)[O-],-3,18,9,10,5
NC(Cc1ccc(Cl)cc1)c1csc(Nc2ccc(C(F)(F)F)cn2)n1 (stereo not drawn),nt,nt,-7,-23,nt
CN(C(=O)CSc1nc(-c2ccccc2)cn1N)C(c1ccccc1)c1ccccc1,-5,-5,36*,14,-21
COC(=O)c1ccc(NC(=S)NC(=O)c2cc(-c3ccccc3)nc3ccccc23)cc1,0,53*,22,30,35
C#CC(=O)N(c1cccc(OC)c1)C(C(=O)NC1CCCC1)c1cccs1 (stereo not drawn),1,26,53*,18,5
Cc1ccccc1C(=O)Nc1cccc(C(=O)N/N=C/c2cc(Cl)cc([N+](=O)[O-])c2O)c1,-8,71*,8,34,27
CCOC(=O)c1c(NC(=O)CN2CCCc3ccccc32)sc(C(C)=O)c1C,-3,-29,-2,-14,-5
OC(COc1c(Cl)cc(Cl)cc1Cl)CN1CCCCC1 (stereo not drawn),-6,69*,-4,0,9
O=C(CCCc1ccccc1)NCCS(=O)(=O)N1CCN(c2ccc(F)cc2)CC1,-1,10,-4,-1,-55
CCCN1C(=O)/C(=C2/C=Cc3ccccc3N2CC)SC1=S,-5,41,2,28,42*
O=C1N[C@@H](Cc2ccccc2)COC(=O)[C@@H](Cc2ccc(F)cc2)C/C=C\C[C@@H]1CC(=O)N(CCO)Cc1ccccc1,-1,19,2,35,17
c1ccc2c(-c3nc(C4CCCCC4)no3)cc(-c3ccncc3)nc2c1,-1,10,-4,0,-6
O=C(Nc1ccccc1)N1CCC(c2ccccc2)C1 (stereo not drawn),-2,-3,29,3,28
COc1cccc(NC(=O)N2CCN(c3cccc(C)c3C)CC2)c1,0,12,78*,5,-12
COc1ccc(Cn2c(/C=C/c3ccccc3)nc3ccccc32)cc1,-2,18,42*,31,9
COc1ccc2cc(C#N)c(SCC(=O)N3CC(=O)Nc4ccccc43)nc2c1,-2,-5,74*,-2,5
SMILES,APJ agonist,CCR6 antag,EBI2 antag,CXCR6 inh,APJ antag
Cc1ccc(NN2C(=O)C=C(c3ccc(Cl)cc3)C2=O)cc1,4,12,46*,0,-12
Cc1ccc(Cl)cc1N1CCN(C(=O)c2cc3c(=O)n(C)c4ccccc4c3n2C)CC1,13*,2,33,6,-27
CCCCNC(=O)c1ccc(Cc2cn(C)c3ccccc23)nc1,nt,nt,15,0,nt
O=C(/C=C\c1ccccc1OC(=O)c1ccccc1F)c1cc2ccccc2o1,2,42,45*,16,34
CC(C)C[C@@H]1COc2cccc(N3CCC[C@H]3CO)c2S(=O)(=O)N1,nt,nt,-13,-7,nt
CN1CCN(C2=C(Cl)C(=O)c3ccccc3C2=O)CC1,nt,47,-14,-6,nt
N#C/C(=C\c1ccc(-c2ccc([N+](=O)[O-])cc2)o1)C(=O)Nc1nc(-c2cccs2)cs1,-3,58*,16,34,18
CCOC1CCCc2oc(-c3ccc(N(C)C)cc3)c(C(=O)OC)c21 (stereo not drawn),nt,nt,-1,-7,nt
CC(=O)Oc1ccc(N2C(=O)C3C4C=CC(CO)(O4)C3C2=O)cc1 (stereo not drawn),4,-4,-3,17,9
COC(=O)c1sc(N)c(C(=O)OC)c1CSc1nc2sc3c(c2c(=O)n1C)CCC3,-11,50,38,52*,7
Cc1ccc(-c2cc(-c3ccccc3)c(C#N)c(N)n2)o1,-6,78*,-5,1,0
CCN1CCN(CC(=O)N2N=C(c3cccs3)CC2c2ccc(OC)c(OC)c2)C(=O)C1=O (stereo not drawn),-1,5,-3,2,7
NC(=O)CC1(c2ccccc2)CCCCC1,nt,nt,2,-4,nt
COc1ccc(CNC(=O)CNS(=O)(=O)c2cccs2)cc1,-2,7,-7,2,21
Cc1ccc(-n2sc3ccccc3c2=O)cc1S(=O)(=O)N1CCCCC1,2,55*,43,20,-12
CC(C)(C)Cc1c(-c2ccc(C#N)cc2)nc2c(Cl)cc(C(F)(F)F)cn12,nt,nt,-15,-6,nt
Cc1ccc(NC(=O)Cn2c(=O)c3cccn3c3ccccc32)c(Cl)c1,-2,18,5,-5,-7
Cc1ccc(OCC(=O)N2CCN(c3ccc([N+](=O)[O-])c(N4CCOCC4)c3)CC2)cc1,-8,14,56*,4,5
C#CCN(C[C@@H]1[C@@H](OC(=O)NCC2CCCCC2)[C@@H](OC(=O)NCC2CCCCC2)Cn2c(=O)ccc(=O)n21)S(=O)(=O)c1ccc(C)cc1,nt,nt,81*,-8,nt
COc1ccc(NC(=O)C2CCCN2S(=O)(=O)c2ccc3c(c2)C(C)(C)C(=O)N3C)cc1 (stereo not drawn),nt,nt,-1,-3,nt
O=C1CCCN1c1ccc(N2CCCC2=O)cc1,-2,3,3,-3,6
CC1(C(=O)NS(=O)(=O)c2cccc(Cl)c2)CCN1C(=O)C/C=C/c1ccccc1 (stereo not drawn),nt,nt,-9,-6,nt
CC(NC(=O)Cn1ncc(Cl)c(Cl)c1=O)C12CC3CC(CC(C3)C1)C2 (stereo not drawn),nt,33,63*,32,nt
N#CCOc1coc(CN2CCN(c3ccccc3)CC2)cc1=O,-3,5,-2,0,12
O=C1C(F)=CC(COC(c2ccccc2)(c2ccccc2)c2ccccc2)OC1n1cc(F)c(=O)[nH]c1=O (stereo not drawn),nt,99*,-6,67*,nt
SMILES,APJ agonist,CCR6 antag,EBI2 antag,CXCR6 inh,APJ antag
CC1=NN(c2ccc(Cl)cc2)C(=O)/C1=C\c1cccn1-c1ccc(S(N)(=O)=O)cc1,-2,32,60*,5,36
CC(C)(C)C1CCC(=NNC(=S)NCc2ccccc2)CC1 (stereo not drawn),0,52*,14,11,2
C#CCOCCOCCOCCNc1nc(N2CCN(C(=O)CCCCCCCCCCNC(=O)[C@H]([C@@H](C)CC)n3cc(CCCCN=C(N)N)nn3)CC2)nc(N2CCN(C(=O)CCCCCCCCCCNC(=O)[C@H](CO)n3cc(CCCCCN)nn3)CC2)n1,3,-27,-1,61*,14
O=C1N=c2ccccc2=C1c1sc(NS(=O)(=O)Cc2ccccc2)nc1O,-6,76*,9,10,13
Cc1onc(-c2ccccc2)c1-c1nnc(-c2ccccc2C(F)(F)F)o1,-3,1,4,10,10
CCNc1c(C(=O)O)ccc2c1C(=O)c1ccccc1C2=O,-3,11,-7,7,19
COc1ccc([N+](=O)[O-])c(S(=O)(=O)c2ccc(Cl)cc2)n1,-3,75*,-22,68*,16
